B1: tRNA (parent)
chain: GUUCCGUUGGCGUAAUGGUAACGCGUCUCCCUCCUAAGGAGAAGACUGCGGGUUCGAGUCCCGUACGGAACG

Drawing on the RNAGym collection of RNA variant scans (doi:10.1126/science.aae0568), this text covers yeast fitness for 37 variants.

Variants at the floor of the assay were thinned out.

Variants of B1 are the subject of this series. The series can be described thus: yeast fitness relative to wild type (ratio to wild type); higher = fitter; tRNA-Arg(CCU), competitive growth, 37 C, YPD. An outline of the steps: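 Gene amplicons from the start population and from each of six end populations were read by 100-nucleotide paired-end sequencing. Those end populations came from pooled Saccharomyces cerevisiae strains carrying tRNA-Arg(CCU) gene variants at the native locus, competed in YPD at 37°C for 24 hours. Fitness relative to wild type was worked out from changes in genotype frequencies. Genotypes needed ≥ 100 starting reads, and estimates < 0.5 were set to 0.5.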
On to GUUCAGUUCGCGUAAUGGUAACGCGUAUCUCUCCUAAGGAGAAGACUGCGGGUUCGAGUCCCGUGCGGAACG [C5A G9C C27A C30U A65G], for which the yeast fitness is ≤ 0.5. Consider GUUCCGUUGGCGUAAUGGUAACGCGUCUCCCCCCUAAGGAGAAGACUGCGGGUUCGAGUCCCAUACGGAACG [U32C G63A], for which the yeast fitness worked out at 0.832. As for GUUCCAUUGGCGUAAUGGUAACGCGUCUCCCUCCUAAGGAGAAGCCUGCGGGUUCGAGUCCCGUACGGAUCG [G6A A45C A70U], the figure is ≤ 0.5; as for GUUCCGUUGGCGUAAUGGUAACGCGUCUCCCUCCUAAGGAGAAGACUACGGGUUCGAGUGCCCUACGGAACG [G48A C60G G63C], ≤ 0.5. As to GUUCCGUUGGCGUAAUCGAAACGGGACUCCCUCUUAAGGAGAAGACUGCGGGUUCGAGUCCCGUACGGUACG [G17C U19A C24G U26A C34U A69U], the yeast fitness was ≤ 0.5. Under GUUCCGUUGGCGUAAUGGUAACGCGUCUGCCUCCUAAGGAGAAGACUGCGGGUUCGAGUCCAGUAUGGAACG [C29G C62A C66U] stands ≤ 0.5. Consider GUUCCGUUGGCGUAAUGCUAACACCUCUCCCUCCUAGGGAGACGACUGCGGGUUCGAGUCCCGUCCGGAACG [G18C G23A G25C A37G A43C A65C], for which the yeast fitness was ≤ 0.5.

For GUUCCGUUGGUGUAAUGGUAACGCGUCUCCCUCCUGAGGAGAAGCCUGCGGGUUCGAGUCCCGUACGGAACG [C11U A36G A45C], the yeast fitness worked out at 0.807. With GUUCCGUUGGCGUAAUGGUGACGCGUGUCCCUCCUAAGGAGAAGACUGCGGAUUCGAGUCCCGUACGGAACG [A20G C27G G52A], the yeast fitness is 0.551. With GCGCCGUUGACGUAAUGGUAACGCGUCUCCCUCCUAAGGAGAAGACUGCGGGUUCGAGUCCCGUACGGCACG [U2C U3G G10A A69C], the yeast fitness is ≤ 0.5. For the variant GUUCCGUUGGCGUAAUGGUAACACGUCUACCUCCUAAGGAGAAGACUGCGGGUUCGAGUCCCGUACGGAACG [G23A C29A], the yeast fitness amounted to 0.536. As to GUUCCGUUGGCGUAAUGGUAACGCGUCUCCCUCCUAGGGAGAAGCAUGCGGGUUCGAGUCCCGUACGGAACG [A37G A45C C46A], the yeast fitness was found to be 0.579. As to GUUCCGUUAGCGUAAUGGUAAGGCGUCUCCCUCCUAAGGAGAAGACUGCGGGUUCGAGUCCCGUCCGGAACG [G9A C22G A65C], the yeast fitness was 0.679. GUUCCGUUGGCGUAAUGGUAACGCGUGUCCCUCCUAAGGAGAAGAAUGCGAGUUCGAGUCCCGUACGGAACG [C27G C46A G51A]: the yeast fitness worked out at 0.525. As for GUUCCGUUGACGUAAUGGUAACGCGUCUCCCUCCUAUGGAGAAGACUGCGGGUUCGAGUCCCGUACGGAACG [G10A A37U], the yeast fitness worked out at 0.622. Turning to GUUCAGUUGGCGUAAUGGUAAAGCGUCUCCCUUCUCAGGAGAAGACUGCGGGUUCGAGUCCCGUACGGAACG [C5A C22A C33U A36C], the yeast fitness worked out at 0.502. As to GUUCCGUUGGCGUAAUGGUAAAGCGUCUCCCUCCUACGGAGAAGACUGCGGGUUCGAGUCCCGUACGGAACG [C22A A37C], the yeast fitness came to 0.641. For GUUCCGCUGGCGUAAUGGUAACGCGUCUCCCUCAUAAGGAGAAGACUGCGGGUUCGAGUCCCGUACGGAACG [U7C C34A], the yeast fitness was 0.764. As for GUUCCGUUGGCGUAAUGGUAACGCGUCUCCGUCCUAAGGAGAAGACUGCGGGUUCGAGUCCAGUACGGACCG [C31G C62A A70C], the yeast fitness is 0.54.

As for GUUCCGUUGGCGUAAUGGUAACGCCUCUCCAUCCUAAGGAGAAGACUACGGGUUCGAGUCACGUGCGGAACG [G25C C31A G48A C61A A65G], the yeast fitness worked out at 0.558. For the variant GUUCCGUUGCCGUAAUGGUAACGCGUCUCCCUCCUAAGGAGAAGAGUGCGAAUUCGAGUCCCGUACGGAACG [G10C C46G G51A G52A], the yeast fitness is ≤ 0.5. Consider GUUCCGUUGGCGUAAUGGUAACGCGUCUCCCUCGUUAGGAGAAGACUGCGGGUUCGAGUCCUGUACGGAACG [C34G A36U C62U], for which the yeast fitness was ≤ 0.5.

With GUUCCGUUGGCGUAAUGGAAACGCGUGUCCUUCCUAAGGAGAAGACUGCGGGUUCGAGUCCCGUACGGAGCG [U19A C27G C31U A70G], the yeast fitness was ≤ 0.5. Take GUUCUGUUGCCGUAAUGGUAACGCGUGCCCCUCCUAAGCAGAAGAGUGCGGGUUCGAGUCCCGUACGGAACG [C5U G10C C27G U28C G39C C46G]: the yeast fitness was 0.606. Consider GUUCCGUUGGCGUAAUGGUAACGCGUCUCCCUCGUAAGGAGACGACUGCGGGUUCGAGUCCCGUACGGAACG [C34G A43C], for which the yeast fitness was determined as 0.594.

Consider GUUCCGUUGGCGUAAUGGUAACGCGUCUUCCUCCUAAGGAGAAGACUGCGGGUUCGAAUCCCGUACGGAACG [C29U G58A], for which the yeast fitness is 1.02. In the case of GUUCCGUUGGCGUAAAGGUAACGCGUCUCCCUCCUAAGGAGAGGACUGCGGGUUCGAGUCCCGUACGGGGCG [U16A A43G A69G A70G], the yeast fitness was ≤ 0.5. Regarding GUUCCGUUGGCGUAAUGGUAACGCGUCUCUCUCCUAAGGAGAAGACUGCGGGUACGAGUCCCGUACGGAGCG [C30U U54A A70G], the yeast fitness came to 0.518.

In the case of GUUCCGUUGGCGUAAUGAUAACGCGUCACCCUCCUAAGGAGGAGCCUGCGGGUUCGAGUCCCGUACGGAACG [G18A U28A A42G A45C], the yeast fitness was ≤ 0.5. For GUUCCGAUGGCGAAAUGGUAACACGUCUCCCUCCUAAGGAGAAGACUGCGGGUUCGAGUCCCGUACGGAACG [U7A U13A G23A], the yeast fitness is ≤ 0.5.

Consider GUUCCGUUGACGUAAUGGUAACGCGUCUGCCUCCUAAGGAGAUGACUGCGGGGUCGAGUCCCGUACGGAACG [G10A C29G A43U U53G], for which the yeast fitness was ≤ 0.5. Turning to GUUCCGUUGGCGUAGUGGUAACGCGUCUCCCUCCUCAGGAGAAGAAUGCGGGUUCGAGUCCCGUGCGGAACG [A15G A36C C46A A65G], the yeast fitness is ≤ 0.5.

Consider GUUCCGUUGGCCUAAUGGUUACGCGUCUCUCUCCUAAAGAGAAGACUGCGGGUUUGAGUCCCGUAUGGAACG [G12C A20U C30U G38A C55U C66U], for which the yeast fitness is ≤ 0.5. In the case of GUUCCGUUGGCGUAAUGGUAACGGGUCUCCCUUCUAAGGAGAGGACAGCGGGUUCGAGUACCGUACGGAACG [C24G C33U A43G U47A C60A], the yeast fitness is ≤ 0.5. Take GUUCCGUUGGCGAAAUGGUAACGCGUCUCCCUCCUAAGGAGAAGACUGCGGGUCCGAGUCCUGUACGGAACG [U13A U54C C62U]: the yeast fitness turned out to be 0.679. On to GUUCCGUUGACGUAGUGGUAACGCGUCUCCCUCCUAAGGAGAAGACUGCGGGUUCGAGUCCCGUUCGGAACG [G10A A15G A65U], for which the yeast fitness stood at 0.702.

As to GGUCCGUUGGCGUAAUGGUAACGCGUCUCCCUCCUAAGGAGAAGCCUGCGGGUUCGAGUCUCGUACGGAACG [U2G A45C C61U], the yeast fitness was determined as 0.615.
